According to ChEMBL document CHEMBL4706495, “A novel class of small molecule inhibitors with radioprotective properties” (Eur J Med Chem, 2020):

Tests used:
[1] = system: A2780; assay: Cytotoxicity against human A2780 cells assessed as cell viability at 10 uM measured after 48 hrs by WST-1 assay relative to control; type: functional; conditions: read-out: Activity
Method in brief: (§1)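 Ten-line human panel (9 cancer, 1 non-cancerous). Cells were seeded at a pre-established optimal density (500–30 × 10³ per well) and settled overnight. Compounds came from 10 mM DMSO stocks and were tested at two concentrations. WST-1 readout followed the manufacturer's protocol at the end of cultivation. Viability is expressed as % of untreated control cells, mean of three independent experiments.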

[2] = system: HeLa; assay: Cytotoxicity against human HeLa cells assessed as cell viability at 100 uM measured after 48 hrs by WST-1 assay relative to control; type: functional; conditions: read-out: Activity; method in brief: as §1
[3] = system: MOLT-4; assay: Cytotoxicity against human MOLT-4 cells assessed as cell viability at 100 uM measured after 48 hrs by WST-1 assay relative to control; type: functional; conditions: read-out: Activity; method in brief: as §1
[4] = system: MOLT-4; assay: Radioprotective activity against gamma irradiation-induced apoptosis in human MOLT-4 cells assessed as viable cells at 100 uM pretreated with compound for 1 hr followed by gamma irradiation and measured after 24 hrs by annexinV/propidium iodide staining based flow cytometry (reference value: 40 %); type: functional; conditions: MOLT-4, light or radiation study, time 25 hrs, read-out: Activity
[5] = system: A549; assay: Cytotoxicity against human A549 cells assessed as cell viability at 100 uM measured after 48 hrs by WST-1 assay relative to control; type: functional; conditions: read-out: Activity; method in brief: as §1
[6] = system: MOLT-4; assay: Cytotoxicity against human MOLT-4 cells assessed as cell viability at 10 uM measured after 48 hrs by WST-1 assay relative to control; type: functional; conditions: read-out: Activity; method in brief: as §1
[7] = Cytotoxicity against human MRC5 cells assessed as cell viability at 10 uM measured after 48 hrs by WST-1 assay relative to control; type: cell-based; conditions: read-out: Activity; method in brief: as §1
[8] = system: HeLa; assay: Cytotoxicity against human HeLa cells assessed as cell viability at 10 uM measured after 48 hrs by WST-1 assay relative to control; type: functional; conditions: read-out: Activity; method in brief: as §1
[9] = system: PANC-1; assay: Cytotoxicity against human PANC-1 cells assessed as cell viability at 100 uM measured after 48 hrs by WST-1 assay relative to control; type: functional; conditions: read-out: Activity; method in brief: as §1
[10] = system: Jurkat; assay: Cytotoxicity against human Jurkat cells assessed as cell viability at 100 uM measured after 48 hrs by WST-1 assay relative to control; type: functional; conditions: read-out: Activity; method in brief: as §1
[11] = system: Jurkat; assay: Cytotoxicity against human Jurkat cells assessed as cell viability at 10 uM measured after 48 hrs by WST-1 assay relative to control; type: functional; conditions: read-out: Activity; method in brief: as §1
[12] = system: HT-29; assay: Cytotoxicity against human HT-29 cells assessed as cell viability at 100 uM measured after 48 hrs by WST-1 assay relative to control; type: functional; conditions: read-out: Activity; method in brief: as §1
[13] = system: A549; assay: Cytotoxicity against human A549 cells assessed as reduction in cell viability incubated for 24 hrs by MTT assay; type: functional, cell-based; conditions: A549, 24 h
Method in brief: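 A-549 cells in DMEM with 10% FBS and 1% penicillin-streptomycin were attached overnight. Compounds were prepared in PBS and serially diluted in DMEM, then incubated 24 h. Viability was read by colorimetric MTT reduction against an untreated control on each plate (100%). IC50 came from four-parameter nonlinear regression of the log concentration-response curve, mean ± SEM. MTC is the highest concentration not differing from control (t-test).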

[14] = system: MCF7; assay: Cytotoxicity against human MCF7 cells assessed as cell viability at 100 uM measured after 48 hrs by WST-1 assay relative to control; type: functional; conditions: read-out: Activity; method in brief: as §1
[15] = system: A2780; assay: Cytotoxicity against human A2780 cells assessed as cell viability at 100 uM measured after 48 hrs by WST-1 assay relative to control; type: functional; conditions: read-out: Activity; method in brief: as §1
[16] = system: PANC-1; assay: Cytotoxicity against human PANC-1 cells assessed as cell viability at 10 uM measured after 48 hrs by WST-1 assay relative to control; type: functional; conditions: read-out: Activity; method in brief: as §1
[17] = system: SAOS-2; assay: Cytotoxicity against human SAOS-2 cells assessed as cell viability at 100 uM measured after 48 hrs by WST-1 assay relative to control; type: functional; conditions: read-out: Activity; method in brief: as §1
[18] = system: SAOS-2; assay: Cytotoxicity against human SAOS-2 cells assessed as cell viability at 10 uM measured after 48 hrs by WST-1 assay relative to control; type: functional; conditions: read-out: Activity; method in brief: as §1
[19] = Cytotoxicity against human MRC5 cells assessed as cell viability at 100 uM measured after 48 hrs by WST-1 assay relative to control; type: cell-based; conditions: read-out: Activity; method in brief: as §1
[20] = system: A549; assay: Cytotoxicity against human A549 cells assessed as maximum tolerated concentration incubated for 24 hrs by MTT assay; type: functional
Method in brief: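 A-549 cells in DMEM with 10% FBS and 1% penicillin-streptomycin, left to attach overnight. Compounds made up in PBS, serially diluted in DMEM, incubated 24 h, then viability read by MTT reduction against untreated controls on each plate. MTC taken as the highest concentration showing no significant difference from non-treated control (t-test).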

[21] = system: MCF7; assay: Cytotoxicity against human MCF7 cells assessed as cell viability at 10 uM measured after 48 hrs by WST-1 assay relative to control; type: functional; conditions: read-out: Activity; method in brief: as §1
[22] = system: A549; assay: Cytotoxicity against human A549 cells assessed as cell viability at 10 uM measured after 48 hrs by WST-1 assay relative to control; type: functional; conditions: read-out: Activity; method in brief: as §1
[23] = system: HT-29; assay: Cytotoxicity against human HT-29 cells assessed as cell viability at 10 uM measured after 48 hrs by WST-1 assay relative to control; type: functional; conditions: read-out: Activity; method in brief: as §1
[24] = system: Mus musculus; assay: Radioprotective activity in C57Bl/6 mouse assessed as average body weight at 100 mg/kg, ip administered 5 min prior to gamma-irradation at 8.5 Gy and measured immediately (reference value: 25.4 +/- 2.6 g); type: functional
[25] = system: Mus musculus; assay: Radioprotective activity in C57Bl/6 mouse assessed as median survival time at 100 mg/kg, ip administered 5 min prior to gamma-irradation at 8.5 Gy and measured after 30 days (reference value: 12 days); type: functional
[26] = Toxicity in C57Bl/6 mouse assessed as change in body weight at 100 mg/kg, ip measured after 30 days (reference value: 103 +/- 12 %); type: organism-based; conditions: in vivo, 720 h, time 30 day
[27] = system: Mus musculus; assay: Radioprotective activity in C57Bl/6 mouse assessed as average body weight at 100 mg/kg, ip administered 5 min prior to gamma-irradation at 8.5 Gy and measured after 30 days; type: functional
[28] = Toxicity in C57Bl/6 mouse assessed as average body weight at 100 mg/kg, ip and measured immediately (reference value: 26.3 +/- 2.4 g); type: organism-based; conditions: in vivo
[29] = Toxicity in C57Bl/6 mouse assessed as adverse effects at 100 mg/kg, ip measured after 30 days; type: organism-based; conditions: in vivo, 720 h, time 30 day
Method in brief: (§2)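 Safety in C57Bl/6 mice (27 ± 3 g) given a single 100 mg/kg i.p. injection without irradiation. Deaths, adverse effects and body weight followed over 30 days against an untreated control group. Weight reported as change from day 0.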

[30] = Toxicity in C57Bl/6 mouse assessed as mouth death at 100 mg/kg, ip measured after 30 days; type: organism-based; conditions: in vivo, 720 h, time 30 day; method in brief: as §2
[31] = Toxicity in C57Bl/6 mouse assessed as average body weight at 100 mg/kg, ip measured after 30 days (reference value: 27 +/ 3.2 g); type: organism-based; conditions: in vivo, 720 h, time 30 day
[32] = system: Mus musculus; assay: Radioprotective activity in C57Bl/6 mouse assessed as body weight gain at 100 mg/kg, ip administered 5 min prior to gamma-irradation at 8.5 Gy measured after 30 days relative to control; type: functional

SMILES | viability at 10 µM [1] [%] | viability at 100 µM [2] [%] | viability at 100 µM [3] [%] | viability at 100 µM [4] [%] | viability at 100 µM [5] [%] | viability at 10 µM [6] [%] | viability at 10 µM [8] [%] | viability at 100 µM [9] [%] | viability at 100 µM [10] [%] | viability at 10 µM [11] [%] | viability at 100 µM [12] [%] | IC50 [13] [µM] | viability at 100 µM [14] [%] | viability at 100 µM [15] [%] | viability at 10 µM [16] [%] | viability at 100 µM [17] [%] | viability at 10 µM [18] [%] | viability at 48 h, 100 µM [19] [%] | MTD [20] [mM] | viability at 10 µM [21] [%] | other results
OCCN1CCN(CC(O)COc2ccc3ccccc3c2)CC1 (stereo not drawn) | 99 | 116 | 100 | 65 | 102 | 109 | 109 | 95 | 96 | 97 | 103 | 310 | 93 | 91 | 101 | 91 | 98 | 98 | 0.02 | 93 | viability at 48 h, 10 µM [7]: 103%; viability at 10 µM [22]: 102%; viability at 10 µM [23]: 92%
Cc1ccc(OCC(O)CN2CCN(CCO)CC2)cc1 (stereo not drawn) | 97 | 101 | 103 | 58 | 110 | 103 | 100 | 99 | 97 | 101 | 107 | 2430 | 100 | 94 | 102 | 83 | 102 | 100 | 0.29 | 107 | viability at 48 h, 10 µM [7]: 112%; viability at 10 µM [22]: 106%; viability at 10 µM [23]: 98%
Cc1ccc(C(C)C)c(OCC(O)CN2CCN(CCO)CC2)c1 (stereo not drawn) | 100 | 132 | 90 | 58 | 114 | 87 | 105 | 125 | 98 | 97 | 64 | 360 | 85 | 90 | 91 | 109 | 93 | 90 | 0.16 | 100 | viability at 48 h, 10 µM [7]: 102%; viability at 10 µM [22]: 90%; viability at 10 µM [23]: 93%
OCCN1CCN(CC(O)COc2ccccc2)CC1 (stereo not drawn) | 96 | 107 | 96 | 57 | 99 | 92 | 95 | 108 | 91 | 104 | 97 | 5780 | 98 | 96 | 90 | 96 | 102 | 101 | 0.59 | 104 | viability at 48 h, 10 µM [7]: 101%; viability at 10 µM [22]: 97%; viability at 10 µM [23]: 97%
COc1cccc(OC)c1OCC(O)CN1CCN(CCO)CC1 (stereo not drawn) | 95 | 94 | 76 | 61 | 99 | 105 | 101 | 115 | 84 | 110 | 141 | 7810 | 90 | 83 | 104 | 82 | 106 | 115 | 1.56 | 101 | Activity [24]: 27.3 g; MST [25]: 12 days; Activity [26]: 102%; Activity [27]: 27.7 g; Activity [28]: 27 g; Activity [29]: Non-Toxic; Activity [30]: Non-Toxic; Activity [31]: 27.6 g; viability at 10 µM [22]: 97%; Activity [32]: 109%; viability at 10 µM [23]: 102%
